Reference: ChEMBL document CHEMBL1142238, “Highly efficient ligands for dihydrofolate reductase from Cryptosporidium hominis and Toxoplasma gondii inspired by structural analysis” (J Med Chem, 2007)

Columns and labels:
[1] = biological target: T1, Bifunctional dihydrofolate reductase-thymidylate synthase (Toxoplasma gondii, UniProt Q07422); experiment: Inhibition of Toxoplasma gondii DHFR-TS
T1 sequence (Q07422 whole entry): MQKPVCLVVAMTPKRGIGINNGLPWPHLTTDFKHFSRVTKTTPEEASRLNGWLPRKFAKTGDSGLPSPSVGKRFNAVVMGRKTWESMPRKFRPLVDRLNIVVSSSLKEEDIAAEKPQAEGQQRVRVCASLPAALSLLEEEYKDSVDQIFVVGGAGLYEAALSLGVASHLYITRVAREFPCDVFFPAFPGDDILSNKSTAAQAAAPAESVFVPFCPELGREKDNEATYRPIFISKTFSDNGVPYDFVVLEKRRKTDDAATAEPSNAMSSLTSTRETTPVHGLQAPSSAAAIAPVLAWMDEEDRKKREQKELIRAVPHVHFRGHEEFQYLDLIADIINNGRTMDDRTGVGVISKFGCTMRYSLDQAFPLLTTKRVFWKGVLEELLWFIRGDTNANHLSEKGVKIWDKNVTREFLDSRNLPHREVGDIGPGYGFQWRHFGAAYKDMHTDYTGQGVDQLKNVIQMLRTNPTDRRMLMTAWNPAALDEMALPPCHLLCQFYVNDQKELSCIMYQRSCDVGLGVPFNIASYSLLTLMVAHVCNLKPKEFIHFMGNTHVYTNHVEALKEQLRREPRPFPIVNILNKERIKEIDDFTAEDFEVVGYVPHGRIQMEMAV

[2] = Inhibition of Cryptosporidium hominis DHFR-TS expressed in Escherichia coli
[3] = biological target: T2, Bifunctional dihydrofolate reductase-thymidylate synthase (Toxoplasma gondii) (UniProt Q07422); experiment: Ligand efficiency at Toxoplasma gondii DHFR-TS
T2 sequence (whole entry): T1 sequence (Q07422 whole entry)
How it was run: (§1)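 Computed from the enzyme IC50 substituted for Kd: ΔG = (1.99 cal K^-1 mol^-1)(300 K)(ln IC50)(0.001 kcal/cal), divided by the number of non-hydrogen atoms.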

Cryptosporidium hominis [4] = experiment: Ligand efficiency at Cryptosporidium hominis DHFR-TS; how it was run: as §1
[5] = biological target: T2, Bifunctional dihydrofolate reductase-thymidylate synthase (Toxoplasma gondii); experiment: Ligand efficiency at Toxoplasma gondii DHFR-TS relative to TMP
Cryptosporidium hominis [6] = experiment: Ligand efficiency at Cryptosporidium hominis DHFR-TS relative to TMP

| SMILES | IC50 [1] | IC50 [2] | Activity [3] | Activity (Cryptosporidium hominis [4]) | Activity [5] | Activity (Cryptosporidium hominis [6]) |
| --- | --- | --- | --- | --- | --- | --- |
| COc1cc(C(C)C#Cc2cnc(N)nc2N)cc(OC)c1OC (stereo unspecified) | 3.1 µM | – | – | – | – | – |
| COc1cc([C@H](C)C#Cc2c(C)nc(N)nc2N)cc(OC)c1OC | 0.013 µM | 1.91 µM | – | – | – | – |
| COc1cc(Cc2cnc(N)nc2N)cc(OC)c1OC | – | – | 0.33 | 0.32 | – | – |
| COc1cc(C(O)C#Cc2c(C)nc(N)nc2N)cc(OC)c1OC (stereo unspecified) | 9.1 µM | 141 µM | – | – | – | – |
| COc1cc(C(C#Cc2cnc(N)nc2N)OC)cc(OC)c1OC (stereo unspecified) | 9.8 µM | 133 µM | – | – | – | – |
| COc1cc(CC#Cc2cnc(N)nc2N)cc(OC)c1OC | 21.7 µM | 86.1 µM | – | – | 0.28 | 0.24 |
| COc1cc(C(O)C#Cc2cnc(N)nc2N)cc(OC)c1OC (stereo unspecified) | – | 194 µM | – | – | – | – |
| COc1cc(CC#Cc2c(C)nc(N)nc2N)cc(OC)c1OC | 0.88 µM | 10.2 µM | 0.35 | 0.29 | 0.35 | 0.29 |
| COc1cc([C@@H](C)C#Cc2c(C)nc(N)nc2N)cc(OC)c1OC | 0.0014 µM | 0.038 µM | 0.49 | 0.41 | 0.49 | 0.41 |
| COc1cc(C(C#Cc2c(C)nc(N)nc2N)OC)cc(OC)c1OC (stereo unspecified) | 0.55 µM | 5 µM | – | – | – | – |
| COc1cc(C(C)C#Cc2c(C)nc(N)nc2N)cc(OC)c1OC (stereo unspecified) | 0.12 µM | 0.169 µM | – | – | – | – |
| COc1cc(CCc2cnc(N)nc2N)cc(OC)c1OC | 90.2 µM | > 1000 µM | – | – | – | – |
| CN(Cc1cnc2nc(N)nc(N)c2n1)c1ccc(C(=O)N[C@@H](CCC(=O)O)C(=O)O)cc1 [METHOTREXATE] | – | 0.023 µM | 0.33 | 0.32 | – | – |
| COc1cc(/C=C/c2cnc(N)nc2N)cc(OC)c1OC | – | > 1000 µM | – | – | – | – |
